Data on 10 compounds can be found in ChEMBL document CHEMBL1121690, “Inhibition of cholesterol side-chain cleavage. 3. 22-azacholesterol analogues bearing aryl-substituted side chains” (J Med Chem, 1981).

Each structure is given as a SMILES string.

What all share (details): cattle
For data set [1], the target named is T1, cholesterol side-chain cleavage cytochrome P450 (mitochondrial) (Bos taurus, UniProt P00189).
T1 sequence (P00189 whole entry): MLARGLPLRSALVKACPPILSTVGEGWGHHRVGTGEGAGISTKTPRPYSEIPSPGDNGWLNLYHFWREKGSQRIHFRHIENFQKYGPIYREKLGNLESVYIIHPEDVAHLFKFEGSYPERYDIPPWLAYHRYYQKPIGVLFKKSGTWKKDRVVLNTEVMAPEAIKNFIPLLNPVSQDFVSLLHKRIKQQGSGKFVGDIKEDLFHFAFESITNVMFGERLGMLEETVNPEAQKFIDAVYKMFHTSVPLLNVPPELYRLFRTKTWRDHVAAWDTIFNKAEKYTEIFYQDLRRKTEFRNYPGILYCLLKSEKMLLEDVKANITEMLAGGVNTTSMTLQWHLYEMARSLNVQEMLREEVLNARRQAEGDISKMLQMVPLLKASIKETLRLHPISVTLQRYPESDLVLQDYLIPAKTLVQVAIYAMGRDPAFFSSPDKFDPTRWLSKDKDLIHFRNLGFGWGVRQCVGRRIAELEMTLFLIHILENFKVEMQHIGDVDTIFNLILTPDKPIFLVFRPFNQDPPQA
Nature of the data set: Percent inhibition of cholesterol side-chain cleavage cytochrome P450 at 0.1 uM in bovine adrenocortical mitochondrial acetone powder preparations. A digest of the protocol:
(§1)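 Inhibitors were dissolved in DMF and added to the incubation mixture before the substrate, at final concentrations of 100 µM or less. Activity was taken from the change in isotope ratios between zero time and 2 h, read by liquid scintillation counting after the isocaproic acid was driven off by heating under vacuum.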

Data set [2] addresses T1, cholesterol side-chain cleavage cytochrome P450 (mitochondrial). In words: Percent inhibition of cholesterol side-chain cleavage cytochrome P450 at 1 uM in bovine adrenocortical mitochondrial acetone powder preparations. A digest of the protocol: as §1
Data set [3] has the same target. Nature of the data set: Percent inhibition of cholesterol side-chain cleavage cytochrome P450 at 10 uM in bovine adrenocortical mitochondrial acetone powder preparations. A digest of the protocol: as §1
For data set [4] the target is unchanged. Nature of the data set: Percent inhibition of cholesterol side-chain cleavage cytochrome P450 at 100 uM in bovine adrenocortical mitochondrial acetone powder preparations. A digest of the protocol: as §1

For orientation: inhibition means the relative decrease from the control value, in per cent. As to `CC(NC(=O)CCc1ccccc1)C1CCC2C3CC=C4CC(O)CCC4(C)C3CCC12C` (centres undefined), the inhibition at 0.1 µM in data set [1] was 19%.
As to `CC(NC(=O)Cc1ccc([N+](=O)[O-])cc1)C1CCC2C3CC=C4CC(O)CCC4(C)C3CCC12C` (centres undefined), in data set [2], the inhibition at 1 µM was 22%. In addition, the inhibition at 10 µM in data set [3] was determined as 49%. For the same compound, the inhibition at 100 µM in data set [4] was determined as 39%.
In the case of `CC(C(=O)NCc1ccccc1)C1CCC2C3CC=C4CC(O)CCC4(C)C3CCC12C` (centres undefined), the inhibition at 10 µM in data set [3] came out at 31%. Further, in data set [4], the inhibition at 100 µM amounted to 45%.
As to `CC(NC(=O)Cc1ccccc1)C1CCC2C3CC=C4CC(O)CCC4(C)C3CCC12C` (centres undefined), the inhibition at 0.1 µM in data set [1] stood at 28%. Moreover, the inhibition at 10 µM in data set [3] worked out at 44%.
Consider `COc1ccc(CCNC(C)C2CCC3C4CC=C5CC(O)CCC5(C)C4CCC23C)cc1` (centres undefined), for which the inhibition at 0.1 µM in data set [1] was -6%. In addition, in data set [3], the inhibition at 10 µM was 40%.
For the compound `CC(NCCc1ccc(Cl)cc1)C1CCC2C3CC=C4CC(O)CCC4(C)C3CCC12C` (centres undefined), the inhibition at 1 µM in data set [2] is 22%.
For the compound `CC(NC(=O)c1ccccc1)C1CCC2C3CC=C4CC(O)CCC4(C)C3CCC12C` (centres undefined), the inhibition at 0.1 µM in data set [1] was found to be 9%. In addition, the inhibition at 1 µM in data set [2] was found to be 53%. For the same compound, in data set [3], the inhibition at 10 µM amounted to 84%. Also, in data set [4], the inhibition at 100 µM came out at 84%.
For `COc1ccc(CC(=O)NC(C)C2CCC3C4CC=C5CC(O)CCC5(C)C4CCC23C)cc1` (centres undefined), the inhibition at 0.1 µM in data set [1] was found to be 38%.
As to `CC(NC(=O)Cc1ccc(Cl)cc1)C1CCC2C3CC=C4CC(O)CCC4(C)C3CCC12C` (centres undefined), the inhibition at 0.1 µM in data set [1] is 25%.
Take `CC(NC(=O)Cc1cccc(I)c1)C1CCC2C3CC=C4CC(O)CCC4(C)C3CCC12C` (centres undefined): in data set [2], the inhibition at 1 µM worked out at 18%. In addition, in data set [3], the inhibition at 10 µM came to 73%.
